Active and inactive are the calls of the source. No cut-off for these calls is given here.
How the values were obtained:
Human betaherpesvirus 5 [1] = test: Antiviral activity against Human cytomegalovirus Davis assessed as reduction of virus induced cytopathicity by cell based assay; type: functional, organism-based; conditions: for EC50: Human betaherpesvirus 5, Davis
Summary of the method: (§1)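 Confluent cell monolayers infected with 100 CCID50 virus, or 20 PFU for plaque assays, then incubated with serial compound dilutions. Host cells listed for the non-HIV panel are HEL fibroblasts, Vero, HeLa, CRFK or MDCK. Cytopathicity is scored, or plaques counted for VZV, once infected untreated controls reach full CPE.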

[2] = Selectivity index, ratio CC50 for human HEL cells to EC50 for Human cytomegalovirus Davis; type: toxicity, cell-based; conditions: read-out: Ratio CC50/EC50
Summary of the method: (§2)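 HEL fibroblasts seeded at 5 × 10^3 cells/well and allowed to grow 24 h. Medium with compound dilutions is then added and cells are incubated 3 days at 37 °C before Coulter counting. CC50, the concentration halving cell number relative to untreated controls, is read from plots. SI is CC50 divided by the antiviral EC50 from the CPE or plaque-reduction assay in HEL cells.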

[3] = Selectivity index, ratio CC50 for human HEL cells to EC50 for Herpes simplex virus 1 strain KOS; type: toxicity, cell-based; conditions: read-out: Ratio CC50/EC50; summary of the method: as §2
[4] = Cytotoxicity against human HEL cells assessed as alteration of cell morphology after 3 days by microscopic analysis; type: cell-based
Summary of the method: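 MCC taken as the lowest compound concentration producing microscopically detectable alteration of HEL fibroblast morphology.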

Human alphaherpesvirus 3 [5] = test: Antiviral activity against thymidine kinase-deficient Varicella-zoster virus YS/R assessed as reduction of virus induced cytopathicity by cell based assay; type: functional, organism-based; conditions: for EC50: Human alphaherpesvirus 3, YS/R
HEL = test: Cytotoxicity against human HEL cells after 3 days by coulter counter; type: cell-based; conditions: 72 h
Summary of the method: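 HEL cells seeded at 5 × 10^3 cells/well and allowed to proliferate for 24 h, then exposed to a range of compound concentrations for 3 days at 37 °C. Cells counted with a Coulter counter.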

L1210 = test: Cytostatic activity against mouse L1210 cells; type: functional
[6] = tested on: Human immunodeficiency virus 1; test: Antiviral activity against Human immunodeficiency virus type1 3B infected in human CEM cells assessed as HIV-induced CEM giant cell formation after 4 days by microscopic analysis; type: functional, organism-based; conditions: Human immunodeficiency virus 1, 3B, CCRF-CEM, 96 h
Summary of the method: (§3)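 Human CEM cells (~3 × 10^5 cells/ml) infected with 100 CCID50/ml of HIV-1 (IIIB) or HIV-2 (ROD), then seeded into wells holding compound dilutions. After 4 days at 37 °C, HIV-induced giant cell formation is scored by microscopy.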

Human alphaherpesvirus 1 [7] = test: Antiviral activity against Herpes simplex virus 1 strain KOS assessed as reduction of virus induced cytopathicity by cell based assay; type: functional, organism-based; conditions: for EC50: Human alphaherpesvirus 1, KOS; summary of the method: as §1
[8] = Selectivity index, ratio CC50 for human HEL cells to EC50 for thymidine kinase-deficient Varicella-zoster virus 07/1; type: toxicity, cell-based; conditions: read-out: Ratio CC50/EC50; summary of the method: as §2
Human alphaherpesvirus 3 [9] = test: Antiviral activity against Varicella-zoster virus YS expressing thymidine kinase assessed as reduction of virus induced cytopathicity by cell based assay; type: functional, organism-based; conditions: for EC50: Human alphaherpesvirus 3, YS
Sindbis virus = test: Antiviral activity against Sindbis virus assessed as reduction of virus induced cytopathicity by cell based assay; type: functional, organism-based
Summary of the method: (§4)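 Confluent cell monolayers in 96-well plates (HEL, Vero, HeLa, CRFK or MDCK; the cell type per virus is not specified) infected with 100 CCID50 virus or 20 PFU and incubated with serial compound dilutions. Cytopathicity scored once it was complete in untreated infected controls.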

[10] = tested on: Vesicular stomatitis virus; test: Antiviral activity against Vesicular stomatitis virus assessed as reduction of virus induced cytopathicity by cell based assay; type: functional, organism-based; summary of the method: as §1
[11] = Selectivity index, ratio CC50 for human HEL cells to EC50 for Vaccinia virus Lederle; type: toxicity, cell-based; conditions: read-out: Ratio CC50/EC50; summary of the method: as §2
Human respirovirus 3 = test: Antiviral activity against Human parainfluenza virus 3 assessed as reduction of virus induced cytopathicity by cell based assay; type: functional, organism-based; summary of the method: as §4
Coxsackievirus B4 = test: Antiviral activity against Coxsackievirus B4 assessed as reduction of virus induced cytopathicity by cell based assay; type: functional, organism-based; summary of the method: as §4
[12] = Selectivity index, ratio CC50 for human HEL cells to EC50 for Varicella-zoster virus strain OKA expressing thymidine kinase; type: toxicity, cell-based; conditions: read-out: Ratio CC50/EC50; summary of the method: as §2
Human alphaherpesvirus 2 = test: Antiviral activity against Herpes simplex virus 2 strain G assessed as reduction of virus induced cytopathicity by cell based assay; type: functional, organism-based; conditions: for EC50: Human alphaherpesvirus 2, strain G; summary of the method: as §1
[13] = tested on: Respiratory syncytial virus; test: Antiviral activity against Respiratory syncytial virus Long assessed as reduction of virus induced cytopathicity by cell based assay; type: functional, organism-based; summary of the method: as §4
[14] = Selectivity index, ratio CC50 for human HEL cells to EC50 for Herpes simplex virus 2 strain G; type: toxicity, cell-based; conditions: read-out: Ratio CC50/EC50; summary of the method: as §2
[15] = Selectivity index, ratio CC50 for human HEL cells to EC50 for Varicella-zoster virus YS expressing thymidine kinase; type: toxicity, cell-based; conditions: read-out: Ratio CC50/EC50; summary of the method: as §2
Human alphaherpesvirus 3 [16] = test: Antiviral activity against Varicella-zoster virus strain OKA expressing thymidine kinase assessed as reduction of virus induced cytopathicity by cell based assay; type: functional; conditions: for EC50: Human alphaherpesvirus 3, strain Oka vaccine; for Activity: strain Oka vaccine; summary of the method: as §1
Vaccinia virus = test: Antiviral activity against Vaccinia virus Lederle assessed as reduction of virus induced cytopathicity by cell based assay; type: functional, organism-based; conditions: Orthopoxvirus vaccinia; summary of the method: as §1
[17] = Selectivity index, ratio CC50 for human HEL cells to EC50 for thymidine kinase-deficient Varicella-zoster virus YS/R; type: toxicity, cell-based; conditions: read-out: Ratio CC50/EC50; summary of the method: as §2
CCRF-CEM = test: Cytostatic activity against human CEM cells; type: cell-based
FM3A = test: Cytostatic activity against mouse FM3A cells; type: functional
[18] = Selectivity index, ratio CC50 for human HEL cells to EC50 for thymidine kinase-deficient acyclovir-resistant Herpes simplex virus 1 strain KOS; type: toxicity, cell-based; conditions: read-out: Ratio CC50/EC50; summary of the method: as §2
Punta Toro virus = test: Antiviral activity against Punta Toro virus assessed as reduction of virus induced cytopathicity by cell based assay; type: functional, organism-based; summary of the method: as §4
[19] = tested on: Mammalian orthoreovirus 1; test: Antiviral activity against Reovirus-1 assessed as reduction of virus induced cytopathicity by cell based assay; type: functional, organism-based; summary of the method: as §4
Human alphaherpesvirus 3 [20] = test: Antiviral activity against thymidine kinase-deficient Varicella-zoster virus 07/1 assessed as reduction of virus induced cytopathicity by cell based assay; type: functional, organism-based; conditions: for EC50: Human alphaherpesvirus 3, 07/1; summary of the method: as §1
[21] = Selectivity index, ratio CC50 for human HEL cells to EC50 for Human cytomegalovirus strain AD169; type: toxicity, cell-based; conditions: read-out: Ratio CC50/EC50; summary of the method: as §2
[22] = tested on: Human immunodeficiency virus 2; test: Antiviral activity against Human immunodeficiency virus type 2 ROD infected in human CEM cells assessed as HIV-induced CEM giant cell formation after 4 days by microscopy; type: functional, organism-based; conditions: Human immunodeficiency virus 2, ISOLATE ROD, CCRF-CEM, 96 h; summary of the method: as §3
Human alphaherpesvirus 1 [23] = test: Antiviral activity against thymidine kinase-deficient acyclovir-resistant Herpes simplex virus 1 strain KOS assessed as reduction of virus induced cytopathicity by cell based assay; type: functional, organism-based; conditions: for EC50: Human alphaherpesvirus 1, KOS; summary of the method: as §1
Human betaherpesvirus 5 [24] = test: Antiviral activity against Human cytomegalovirus strain AD169 assessed as reduction of virus induced cytopathicity by cell based assay; type: functional, organism-based; conditions: for EC50: Human betaherpesvirus 5, AD169; summary of the method: as §1

Structure (SMILES) | EC50 (Human betaherpesvirus 5 [1]) | MCC at 72 h [4] | EC50 (Human alphaherpesvirus 3 [5]) | CC50 (HEL) | CC50 (L1210) | EC50 (Human alphaherpesvirus 1 [7]) | EC50 (Human alphaherpesvirus 3 [9]) | Activity (Sindbis virus) | Activity [10] | Activity (Human respirovirus 3) | Activity (Coxsackievirus B4) | EC50 (Human alphaherpesvirus 2) | Activity [13] | EC50 (Human alphaherpesvirus 3 [16]) | EC50 (Vaccinia virus) | CC50 (CCRF-CEM) | Activity (Punta Toro virus) | Activity [19] | EC50 (Human alphaherpesvirus 3 [20]) | EC50 (Human alphaherpesvirus 1 [23]) | also measured
CC(CP(=O)(O)O)OCCn1cnc2c(N)ncnc21 (stereo not drawn) | 0.9 µM | 322 µM | 0.07 µM | 13 µM | 10 µM | 1.3 µM | 0.1 µM | inactive | inactive | inactive | inactive | 2.3 µM | inactive | 0.07 µM | 27 µM | 20 µM | inactive | inactive | 0.11 µM | 1.7 µM | selectivity ratio [2]: 14; selectivity ratio [3]: 6; EC50 [6]: 11 µM; selectivity ratio [8]: 120; selectivity ratio [11]: < 1; selectivity ratio [12]: 120; selectivity ratio [14]: 6; selectivity ratio [15]: 120; selectivity ratio [17]: 120; CC50 (FM3A): 2.7 µM; selectivity ratio [18]: 6; selectivity ratio [21]: 14; EC50 [22]: 9 µM
Nc1ncnc2c1ncn2CCOC(Cc1ccccc1)CP(=O)(O)O (stereo not drawn) | 68 µM | > 265 µM | 2.5 µM | ≥ 247 µM | 273 µM | 53 µM | 2.9 µM | inactive | inactive | inactive | inactive | 86 µM | inactive | 2.9 µM | > 265 µM | 530 µM | inactive | inactive | 4.7 µM | 53 µM | EC50 (Human betaherpesvirus 5 [24]): 59 µM; CC50 (FM3A): 90 µM
CCC(CP(=O)(O)O)OCCn1cnc2c(N)ncnc21 (stereo not drawn) | 243 µM | > 317 µM | 43 µM | > 317 µM | > 660 µM | 238 µM | 42 µM | inactive | inactive | inactive | inactive | 286 µM | inactive | 19 µM | > 317 µM | > 660 µM | inactive | inactive | 22 µM | 251 µM | EC50 (Human betaherpesvirus 5 [24]): 159 µM; CC50 (FM3A): 432 µM
Nc1ccn(C[C@@H](CO)OCP(=O)(O)O)c(=O)n1 [CIDOFOVIR] | 0.7 µM | > 317 µM |  | 254 µM |  | 1.3 µM |  |  |  |  |  | 0.9 µM |  | 0.29 µM |  |  |  |  | 0.1 µM | 1 µM | selectivity ratio [2]: 195; selectivity ratio [3]: 322; selectivity ratio [8]: 880; selectivity ratio [11]: 35; selectivity ratio [12]: 880; selectivity ratio [14]: 322; selectivity ratio [15]: 880; selectivity ratio [17]: 880; selectivity ratio [18]: 322; selectivity ratio [21]: 195
CC(CP(=O)(O)O)OCCn1ccc(=O)[nH]c1=O (stereo not drawn) | 34 µM | > 360 µM | 12 µM | 291 µM |  | 43 µM | 9.9 µM | inactive | inactive | inactive | inactive | 34 µM | inactive | 6.3 µM | > 360 µM |  | inactive | inactive | 13 µM | 97 µM | EC50 (Human betaherpesvirus 5 [24]): 36 µM
O=c1[nH]cnc2c1ncn2CCOC(COCc1ccccc1)CP(=O)(O)O (stereo not drawn) |  |  |  |  |  |  |  | inactive | inactive | inactive | inactive |  | inactive |  |  |  | inactive | inactive |  |  | Activity (Human betaherpesvirus 5 [1]): inactive; Activity (Human alphaherpesvirus 3 [5]): inactive; Activity (Human alphaherpesvirus 1 [7]): inactive; Activity (Human alphaherpesvirus 3 [9]): inactive; Activity (Human alphaherpesvirus 2): inactive; Activity (Human alphaherpesvirus 3 [16]): inactive; Activity (Human betaherpesvirus 5 [24]): inactive; Activity (Vaccinia virus): inactive; Activity (Human alphaherpesvirus 3 [20]): inactive; Activity (Human alphaherpesvirus 1 [23]): inactive
CC(CP(=O)(O)O)OCCn1cnc2c(N)nc(N)nc21 (stereo not drawn) |  |  |  |  |  |  |  | inactive | inactive | inactive | inactive |  | inactive |  |  |  | inactive | inactive |  |  | Activity (Human betaherpesvirus 5 [1]): inactive; Activity (Human alphaherpesvirus 3 [5]): inactive; Activity (Human alphaherpesvirus 1 [7]): inactive; Activity (Human alphaherpesvirus 3 [9]): inactive; Activity (Human alphaherpesvirus 2): inactive; Activity (Human alphaherpesvirus 3 [16]): inactive; Activity (Human betaherpesvirus 5 [24]): inactive; Activity (Vaccinia virus): inactive; Activity (Human alphaherpesvirus 3 [20]): inactive; Activity (Human alphaherpesvirus 1 [23]): inactive
